Experimental data: ChEMBL document CHEMBL3872225, “Synthesis, binding assays, cytotoxic activity and docking studies of benzimidazole and benzothiophene derivatives with selective affinity for the CB2 cannabinoid receptor” (Eur J Med Chem, 2016)

Biological target: Cannabinoid receptor 1 (Homo sapiens, UniProt P21554)
Assay: Displacement of [3H]CP-55940 from human recombinant CB1 receptor expressed in HEK293 cell membranes incubated for 1.5 hrs
Conditions: not given
In short: (§1)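 Membranes from HEK-293 cells overexpressing human CB1 or CB2 incubated with increasing compound concentrations and 0.5 nM [3H]CP-55,940 at 30 °C for 1.5 h. […] Selectivity index is Ki CB1/Ki CB2.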

Cannabinoid receptor 1, sequence (P21554 whole entry): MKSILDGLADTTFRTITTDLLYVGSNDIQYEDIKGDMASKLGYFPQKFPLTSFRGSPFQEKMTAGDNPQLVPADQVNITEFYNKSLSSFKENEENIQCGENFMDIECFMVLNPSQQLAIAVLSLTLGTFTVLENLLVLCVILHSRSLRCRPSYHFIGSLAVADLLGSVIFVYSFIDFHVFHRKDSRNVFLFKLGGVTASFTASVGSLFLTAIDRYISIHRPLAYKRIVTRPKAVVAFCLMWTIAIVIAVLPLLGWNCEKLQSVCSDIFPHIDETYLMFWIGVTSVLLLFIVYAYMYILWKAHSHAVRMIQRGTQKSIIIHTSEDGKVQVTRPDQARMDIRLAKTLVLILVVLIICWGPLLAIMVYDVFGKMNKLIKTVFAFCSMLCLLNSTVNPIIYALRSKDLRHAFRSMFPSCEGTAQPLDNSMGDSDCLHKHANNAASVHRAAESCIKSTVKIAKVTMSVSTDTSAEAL

SMILES	IC50 [nM]	Ki [nM]
COc1ccc(C(=O)n2c(C3CCCC3)nc3ccccc32)cc1	> 10000	> 10000
CC(C)c1nc2ccccc2n1C(=O)c1cccc2ccccc12	> 10000	> 10000
COc1ccc(C(=O)n2c(-c3ccc(OC)cc3)nc3ccccc32)cc1	> 10000	> 10000
CCCc1sc2ccccc2c1C(=O)c1cccc2ccccc12	1000	600
COc1ccc(C(=O)c2c(-c3ccc(OC)cc3)sc3ccccc23)cc1	1100	700
COc1ccc(-c2nc3ccccc3n2C(=O)c2cccc3ccccc23)cc1	8100	4900
CCCCCc1sc2ccccc2c1C(=O)c1cccc2ccccc12	800	500
COc1ccc(C(=O)n2c(C(C)C)nc3ccccc32)cc1	> 10000	> 10000
COc1ccc(C(=O)n2c(C(C)(C)C)nc3ccccc32)cc1	> 10000	> 10000
O=C(c1cc2ccccc2s1)c1cccc2ccccc12	4500	2700
COc1ccc(C(=O)n2c(C3CCCCC3)nc3ccccc32)cc1	> 10000	> 10000

Biological target: Cannabinoid receptor 1 (CB1) (Homo sapiens, UniProt P21554)
Sequence (P21554 whole entry): as above
Assay: Displacement of [3H]CP-55940 from human recombinant CB1 receptor expressed in HEK293 cell membranes at 1 uM incubated for 1.5 hrs relative to control
Conditions: probe [3H]CP-55940
In short: (§2)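 Single-point screen on HEK-293 membranes overexpressing human CB1 or CB2. […] Compounds displacing more than 50% at 1 μM went on to full curves.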

SMILES	inhibition at 1.5 h, 1 µM [%]
COc1ccc(C(=O)n2c(C3CCCC3)nc3ccccc32)cc1	> 50
CC(C)c1nc2ccccc2n1C(=O)c1cccc2ccccc12	> 50
COc1ccc(C(=O)n2c(-c3ccc(OC)cc3)nc3ccccc32)cc1	> 50
CCCc1sc2ccccc2c1C(=O)c1cccc2ccccc12	> 50
COc1ccc(C(=O)c2c(-c3ccc(OC)cc3)sc3ccccc23)cc1	> 50
COc1ccc(-c2nc3ccccc3n2C(=O)c2cccc3ccccc23)cc1	> 50
CCCCCc1sc2ccccc2c1C(=O)c1cccc2ccccc12	> 50
COc1ccc(C(=O)n2c(C(C)C)nc3ccccc32)cc1	> 50
COc1ccc(C(=O)n2c(C(C)(C)C)nc3ccccc32)cc1	> 50
O=C(c1cc2ccccc2s1)c1cccc2ccccc12	> 50
COc1ccc(C(=O)n2c(C3CCCCC3)nc3ccccc32)cc1	> 50

Biological target: T1, Cannabinoid receptor 2 (Homo sapiens, UniProt P34972)
T1 sequence (P34972 whole entry): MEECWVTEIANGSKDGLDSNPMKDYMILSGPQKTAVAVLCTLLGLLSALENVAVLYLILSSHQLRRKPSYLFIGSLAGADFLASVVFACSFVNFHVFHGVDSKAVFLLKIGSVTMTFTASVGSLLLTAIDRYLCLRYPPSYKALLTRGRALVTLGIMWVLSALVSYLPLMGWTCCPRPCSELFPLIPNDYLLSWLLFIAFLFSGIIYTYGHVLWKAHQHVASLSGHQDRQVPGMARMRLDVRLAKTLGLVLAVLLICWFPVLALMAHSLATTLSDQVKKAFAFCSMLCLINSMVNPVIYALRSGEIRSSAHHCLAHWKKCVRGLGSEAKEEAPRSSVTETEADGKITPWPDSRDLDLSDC
Assay: Displacement of [3H]CP-55940 from human recombinant CB2 receptor expressed in HEK293 cell membranes at 1 uM incubated for 1.5 hrs relative to control
Conditions: not given
In short: as §2

SMILES	inhibition [%]
COc1ccc(C(=O)n2c(C3CCCC3)nc3ccccc32)cc1	> 50
CC(C)c1nc2ccccc2n1C(=O)c1cccc2ccccc12	> 50
COc1ccc(C(=O)n2c(-c3ccc(OC)cc3)nc3ccccc32)cc1	> 50
CCCc1sc2ccccc2c1C(=O)c1cccc2ccccc12	> 50
COc1ccc(C(=O)c2c(-c3ccc(OC)cc3)sc3ccccc23)cc1	> 50
COc1ccc(-c2nc3ccccc3n2C(=O)c2cccc3ccccc23)cc1	> 50
CCCCCc1sc2ccccc2c1C(=O)c1cccc2ccccc12	> 50
COc1ccc(C(=O)n2c(C(C)C)nc3ccccc32)cc1	> 50
COc1ccc(C(=O)n2c(C(C)(C)C)nc3ccccc32)cc1	> 50
O=C(c1cc2ccccc2s1)c1cccc2ccccc12	> 50
COc1ccc(C(=O)n2c(C3CCCCC3)nc3ccccc32)cc1	> 50

Biological target: T1, Cannabinoid receptor 2
Assay: Displacement of [3H]CP-55940 from human recombinant CB2 receptor expressed in HEK293 cell membranes incubated for 1.5 hrs
Conditions: not given
In short: as §1

SMILES	IC50 [nM]	Ki [nM]
COc1ccc(C(=O)n2c(C3CCCC3)nc3ccccc32)cc1	2200	500
CC(C)c1nc2ccccc2n1C(=O)c1cccc2ccccc12	2100	500
COc1ccc(C(=O)n2c(-c3ccc(OC)cc3)nc3ccccc32)cc1	5900	1500
CCCc1sc2ccccc2c1C(=O)c1cccc2ccccc12	4300	1000
COc1ccc(C(=O)c2c(-c3ccc(OC)cc3)sc3ccccc23)cc1	400	100
COc1ccc(-c2nc3ccccc3n2C(=O)c2cccc3ccccc23)cc1	7700	1900
CCCCCc1sc2ccccc2c1C(=O)c1cccc2ccccc12	1300	300
COc1ccc(C(=O)n2c(C(C)C)nc3ccccc32)cc1	3200	800
COc1ccc(C(=O)n2c(C(C)(C)C)nc3ccccc32)cc1	2400	600
O=C(c1cc2ccccc2s1)c1cccc2ccccc12	4100	1000
COc1ccc(C(=O)n2c(C3CCCCC3)nc3ccccc32)cc1	2800	700

Species on record: Homo sapiens
Assay: Selectivity index, ratio of Ki for displacement of [3H]CP-55940 from human recombinant CB1 receptor to Ki for displacement of [3H]CP-55940 from human recombinant CB2 receptor
Conditions: not given
In short: as §1

SMILES	Ratio Ki
COc1ccc(C(=O)n2c(C3CCCC3)nc3ccccc32)cc1	> 20
CC(C)c1nc2ccccc2n1C(=O)c1cccc2ccccc12	> 20
COc1ccc(C(=O)n2c(-c3ccc(OC)cc3)nc3ccccc32)cc1	> 6.7
CCCc1sc2ccccc2c1C(=O)c1cccc2ccccc12	0.6
COc1ccc(C(=O)c2c(-c3ccc(OC)cc3)sc3ccccc23)cc1	7
COc1ccc(-c2nc3ccccc3n2C(=O)c2cccc3ccccc23)cc1	2.57
CCCCCc1sc2ccccc2c1C(=O)c1cccc2ccccc12	1.7
COc1ccc(C(=O)n2c(C(C)C)nc3ccccc32)cc1	> 12.5
COc1ccc(C(=O)n2c(C(C)(C)C)nc3ccccc32)cc1	> 16.7
O=C(c1cc2ccccc2s1)c1cccc2ccccc12	2.7
COc1ccc(C(=O)n2c(C3CCCCC3)nc3ccccc32)cc1	> 14

Test system: not listed separately
Assay: Cytotoxicity against human HeLa cells assessed as reduction in cell viability measured after 72 hrs by MTT assay
Format: functional, cell-based
Conditions: not given
In short: (§3)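 Cells kept in RPMI 1640 with 5% FBS, penicillin/streptomycin, 37 °C, 5% CO2. Seeded at 10,000 cells/well, then exposed to compounds at 0.001–10 μM in 5% FBS-RPMI for 72 h at 37 °C. MTT added for 4 h, formazan dissolved overnight in 10% SDS/0.1 mM HCl, absorbance read at 570 nm. […] Etoposide as positive control.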

SMILES	IC50 [nM]
COc1ccc(C(=O)n2c(C3CCCC3)nc3ccccc32)cc1	> 10000
CC(C)c1nc2ccccc2n1C(=O)c1cccc2ccccc12	> 10000
COc1ccc(C(=O)n2c(-c3ccc(OC)cc3)nc3ccccc32)cc1	> 10000
CCCc1sc2ccccc2c1C(=O)c1cccc2ccccc12	> 10000
COc1ccc(C(=O)c2c(-c3ccc(OC)cc3)sc3ccccc23)cc1	> 10000
COc1ccc(-c2nc3ccccc3n2C(=O)c2cccc3ccccc23)cc1	> 10000
CCCCCc1sc2ccccc2c1C(=O)c1cccc2ccccc12	> 10000
COc1ccc(C(=O)n2c(C(C)C)nc3ccccc32)cc1	> 10000
COc1ccc(C(=O)n2c(C(C)(C)C)nc3ccccc32)cc1	> 10000
O=C(c1cc2ccccc2s1)c1cccc2ccccc12	> 10000
COc1ccc(C(=O)n2c(C3CCCCC3)nc3ccccc32)cc1	> 10000

Test system: not listed separately
Assay: Cytotoxicity against resistant human HCT116 cells assessed as reduction in cell viability measured after 72 hrs by MTT assay
Format: functional, cell-based
Conditions: HCT-116, 72 h
In short: as §3

SMILES	IC50 [nM]
COc1ccc(C(=O)n2c(C3CCCC3)nc3ccccc32)cc1	> 10000
CC(C)c1nc2ccccc2n1C(=O)c1cccc2ccccc12	4410
COc1ccc(C(=O)n2c(-c3ccc(OC)cc3)nc3ccccc32)cc1	> 10000
CCCc1sc2ccccc2c1C(=O)c1cccc2ccccc12	> 10000
COc1ccc(C(=O)c2c(-c3ccc(OC)cc3)sc3ccccc23)cc1	> 10000
COc1ccc(-c2nc3ccccc3n2C(=O)c2cccc3ccccc23)cc1	1700
CCCCCc1sc2ccccc2c1C(=O)c1cccc2ccccc12	> 10000
COc1ccc(C(=O)n2c(C(C)C)nc3ccccc32)cc1	190
COc1ccc(C(=O)n2c(C(C)(C)C)nc3ccccc32)cc1	20
O=C(c1cc2ccccc2s1)c1cccc2ccccc12	> 10000
COc1ccc(C(=O)n2c(C3CCCCC3)nc3ccccc32)cc1	> 10000

Test system: not listed separately
Assay: Cytotoxicity against African green monkey Vero cells assessed as reduction in cell viability measured after 72 hrs by MTT assay
Format: toxicity, cell-based
Conditions: Chlorocebus sabaeus (African green monkey)
In short: as §3

SMILES	IC50 at 72 h [nM]
COc1ccc(C(=O)n2c(C3CCCC3)nc3ccccc32)cc1	> 10000
CC(C)c1nc2ccccc2n1C(=O)c1cccc2ccccc12	7230
COc1ccc(C(=O)n2c(-c3ccc(OC)cc3)nc3ccccc32)cc1	> 10000
CCCc1sc2ccccc2c1C(=O)c1cccc2ccccc12	> 10000
COc1ccc(C(=O)c2c(-c3ccc(OC)cc3)sc3ccccc23)cc1	> 10000
COc1ccc(-c2nc3ccccc3n2C(=O)c2cccc3ccccc23)cc1	> 10000
CCCCCc1sc2ccccc2c1C(=O)c1cccc2ccccc12	> 10000
COc1ccc(C(=O)n2c(C(C)C)nc3ccccc32)cc1	> 10000
COc1ccc(C(=O)n2c(C(C)(C)C)nc3ccccc32)cc1	> 10000
O=C(c1cc2ccccc2s1)c1cccc2ccccc12	> 10000
COc1ccc(C(=O)n2c(C3CCCCC3)nc3ccccc32)cc1	1640

Test system: not listed separately
Assay: Cytotoxicity against human HL60 cells assessed as reduction in cell viability measured after 72 hrs by MTT assay
Format: functional, cell-based
Conditions: HL-60, 72 h
In short: as §3

SMILES	IC50 [nM]
COc1ccc(C(=O)n2c(C3CCCC3)nc3ccccc32)cc1	76
CC(C)c1nc2ccccc2n1C(=O)c1cccc2ccccc12	70
COc1ccc(C(=O)n2c(-c3ccc(OC)cc3)nc3ccccc32)cc1	175
CCCc1sc2ccccc2c1C(=O)c1cccc2ccccc12	130
COc1ccc(C(=O)c2c(-c3ccc(OC)cc3)sc3ccccc23)cc1	76
COc1ccc(-c2nc3ccccc3n2C(=O)c2cccc3ccccc23)cc1	146
CCCCCc1sc2ccccc2c1C(=O)c1cccc2ccccc12	170
COc1ccc(C(=O)n2c(C(C)C)nc3ccccc32)cc1	630
COc1ccc(C(=O)n2c(C(C)(C)C)nc3ccccc32)cc1	55
O=C(c1cc2ccccc2s1)c1cccc2ccccc12	51
COc1ccc(C(=O)n2c(C3CCCCC3)nc3ccccc32)cc1	85

Test system: not listed separately
Assay: Cytotoxicity against human H1975-1 cells assessed as reduction in cell viability measured after 72 hrs by MTT assay
Format: functional, cell-based
Conditions: not given
In short: as §3

SMILES	IC50 [nM]
COc1ccc(C(=O)n2c(C3CCCC3)nc3ccccc32)cc1	> 10000
CC(C)c1nc2ccccc2n1C(=O)c1cccc2ccccc12	> 10000
COc1ccc(C(=O)n2c(-c3ccc(OC)cc3)nc3ccccc32)cc1	> 10000
CCCc1sc2ccccc2c1C(=O)c1cccc2ccccc12	> 10000
COc1ccc(C(=O)c2c(-c3ccc(OC)cc3)sc3ccccc23)cc1	> 10000
COc1ccc(-c2nc3ccccc3n2C(=O)c2cccc3ccccc23)cc1	> 10000
CCCCCc1sc2ccccc2c1C(=O)c1cccc2ccccc12	> 10000
COc1ccc(C(=O)n2c(C(C)C)nc3ccccc32)cc1	> 10000
COc1ccc(C(=O)n2c(C(C)(C)C)nc3ccccc32)cc1	> 10000
O=C(c1cc2ccccc2s1)c1cccc2ccccc12	> 10000
COc1ccc(C(=O)n2c(C3CCCCC3)nc3ccccc32)cc1	> 10000
